Measurements as given in ChEMBL document CHEMBL5649170, “Sustained microglial depletion with CSF1R inhibitor impairs parenchymal plaque development in an Alzheimer's disease model” (Nat Commun, 2019).
Activity calls are given as the source filed them. The calls are words filed in the database; no cut-off is given here.

What was measured:
[1] = Dissociation constant, pKa of compound; assay type: physicochemical
[2] = Inhibition of BCR-CSF1R (unknown origin) expressed in mouse BaF3 cells assessed as inhibition of BCR-CSF1R dependent cell proliferation incubated for 3 days by ATPlite 1step Luminescence Assay reagent based assay; conditions: Homo sapiens, BaF3, 72 h
[3] = Inhibition of BCR-CSF1R (unknown origin) expressed in mouse BaF3 cells assessed as inhibition of IL3-dependent cell proliferation incubated for 3 days by ATPlite 1step Luminescence Assay reagent based assay; conditions: Homo sapiens, BaF3, 72 h
[4] = Inhibition of BCR-KIT (unknown origin) expressed in mouse BaF3 cells assessed as inhibition of BCR-KIT dependent cell proliferation incubated for 3 days by ATPlite 1step Luminescence Assay reagent based assay; conditions: Homo sapiens, BaF3, 72 h
[5] = Inhibition of BCR-KIT (unknown origin) expressed in mouse BaF3 cells assessed as inhibition of IL3 dependent cell proliferation incubated for 3 days by ATPlite 1step Luminescence Assay reagent based assay; conditions: Homo sapiens, BaF3, 72 h
Brain = assay: Drug penetration in mouse brain; assay type: ADME, tissue-based; conditions: in vivo
[6] = Octanol to water partition coefficient, logD of the compound; assay type: physicochemical
[7] = Permeability in human Caco-2 cells; assay type: ADME, cell-based; conditions: read-out: permeability
[8] = Drug concentration in 5XFAD mouse brain at 75 ppm administered as rodent chow starting from 1.5 months and measured after 5 months; assay type: ADME, tissue-based; conditions: route po, time 3.5 months, read-out: Ct
Method in brief: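 WT or 5xFAD mice were fed PLX3397 in AIN-76A chow at 600 ppm or 75 ppm from 1.5 to 5 months of age. Terminal brain and plasma drug concentrations were determined at study end.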

Mus musculus [9] = assay: Antialzheimer activity in 5XFAD mouse assessed as number of plaques per FOV in somatosensory cortex at 75 ppm administered as rodent chow starting from 1.5 months and measured after 5 months by immunolabeling based confocal microscopic analysis (reference value: 22 to 91); assay type: functional; conditions: route po, time 3.5 months, 2555 h
Method in brief: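 5xFAD mice ate AIN-76A chow with 75 ppm PLX3397, or control chow, from 1.5 to 5 months of age. Sections of retrosplenial and somatosensory cortex were stained with Thio-S and immunolabeled for IBA1, then imaged by confocal microscopy. n = 4–5 per group; two-tailed independent t-test; mean ± SEM.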

[10] = molecular target: Casein kinase I isoform gamma-1 (Homo sapiens, UniProt Q9HCP0); assay: Inhibition of CSNK1G1 (unknown origin)
[11] = molecular target: Death-associated protein kinase 3 (Homo sapiens, UniProt O43293); assay: Inhibition of DAPK3 (unknown origin)
[12] = molecular target: Tyrosine-protein kinase ZAP-70 (Homo sapiens, UniProt P43403); assay: Inhibition of ZAP70 (unknown origin)
[13] = AUC (0 to infinity) in male rat at 1.13 mg/kg, iv administered as single dose; assay type: ADME, organism-based; conditions: in vivo
Mus musculus [14] = assay: Antialzheimer activity in 5XFAD mouse assessed as amyloidbeta42 level in detergent soluble thalamus fraction measured per microgram protein at 1200 ppm administered as rodent chow starting from 1.5 months and measured after 7 months by ELISA (reference value: 0 to 0.271 pg); assay type: functional; conditions: route po, time 5.5 months, 4015 h
Method in brief: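 PLX5622 at 1200 ppm in chow given to 5xFAD mice from 1.5 months to 4 or 7 months of age; cortex and thalamus homogenized in TPER (detergent-soluble), pellets re-homogenized in 70% formic acid and spun 100,000 g, 1 h, 4 °C (insoluble); protein by Bradford/Lowry; Aβ species measured by Meso Scale electrochemiluminescence immunoassay, normalized to protein; n = 7–8 per group at 7 months.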

[15] = molecular target: T1, Macrophage colony-stimulating factor 1 receptor (Mus musculus) (UniProt P09581); assay: In vivo inhibition of CSF1R in wildtype mouse assessed as number of S100bteta positive cells per FOV in somatosensory cortex at 1200 ppm administered as rodent chow for 10 to 24 weeks by immunolabelling based confocal microscopic analysis (reference value: 14 to 342); assay type: functional; conditions: route po, time 10-24 weeks
T1 sequence (whole entry): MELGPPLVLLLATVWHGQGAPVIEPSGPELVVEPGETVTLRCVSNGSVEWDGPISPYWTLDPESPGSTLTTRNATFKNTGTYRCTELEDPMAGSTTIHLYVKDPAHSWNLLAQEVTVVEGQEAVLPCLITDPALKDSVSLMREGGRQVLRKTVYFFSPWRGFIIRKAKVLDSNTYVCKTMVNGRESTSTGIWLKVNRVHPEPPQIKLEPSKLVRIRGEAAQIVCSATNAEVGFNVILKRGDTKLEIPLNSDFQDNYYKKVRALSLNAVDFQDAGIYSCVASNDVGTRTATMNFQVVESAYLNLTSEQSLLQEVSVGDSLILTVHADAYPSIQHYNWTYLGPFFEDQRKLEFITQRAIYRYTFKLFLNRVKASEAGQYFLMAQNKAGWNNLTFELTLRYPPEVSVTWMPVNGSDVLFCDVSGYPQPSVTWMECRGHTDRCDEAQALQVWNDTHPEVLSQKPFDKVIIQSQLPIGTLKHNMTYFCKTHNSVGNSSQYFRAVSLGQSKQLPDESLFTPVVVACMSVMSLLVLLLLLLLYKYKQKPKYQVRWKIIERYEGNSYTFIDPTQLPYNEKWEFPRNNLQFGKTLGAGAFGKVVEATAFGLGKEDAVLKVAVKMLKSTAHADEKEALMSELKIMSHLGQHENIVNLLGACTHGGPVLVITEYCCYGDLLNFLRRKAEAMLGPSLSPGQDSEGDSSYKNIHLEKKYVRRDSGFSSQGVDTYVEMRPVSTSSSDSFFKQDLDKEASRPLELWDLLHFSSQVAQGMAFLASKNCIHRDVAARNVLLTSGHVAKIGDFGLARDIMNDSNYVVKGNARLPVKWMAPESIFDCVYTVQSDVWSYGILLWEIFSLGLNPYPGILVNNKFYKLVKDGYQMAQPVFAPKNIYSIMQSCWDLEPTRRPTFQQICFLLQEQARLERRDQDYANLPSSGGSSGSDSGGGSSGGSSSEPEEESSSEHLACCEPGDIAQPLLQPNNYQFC

Mus musculus [16] = assay: Antialzheimer activity in 5XFAD mouse assessed as average diameter of claudin-5 blood vessels in Thio-S negative thalamus at 1200 ppm administered as rodent chow starting from 1.5 months and measured after 4 months by immunolabeling analysis; assay type: functional; conditions: route po, time 2.5 months, 1825 h
Mus musculus [17] = assay: Effect on APP processing pathway in wildtype mouse assessed as PS1 protein signal intensity in cortex at 1200 ppm administered as rodent starting from 1.5 months and measured after 7 months (reference value: 78.906 to 243.681 %); assay type: functional; conditions: route po, time 5.5 months, 4015 h
Mus musculus [18] = assay: Antialzheimer activity in 5XFAD mouse assessed as ApoE immunoreactivity by measuring ApoE intensity of plaque core in cortex at 1200 ppm administered as rodent chow starting from 1.5 months and measured after 7 months by immunolabeling based confocal microscopic analysis (reference value: 13.88 to 87.23 a.u.); assay type: functional; conditions: route po, time 5.5 months, 4015 h
[19] = Effect on Cst7 gene expression in 5XFAD mouse cortex at 1200 ppm administered as rodent chow starting from 1.5 months and measured after 7 months by RNA-Seq analysis (reference value: 9.853 to 27.586 RPKM); assay type: functional; conditions: route po, time 5.5 months, 4015 h
Mus musculus [20] = assay: Prevention of Apc gene downregulation in 5XFAD mouse hippocampus at 1200 ppm administered as rodent chow starting from 1.5 months and measured after 7 months by Nanostring analysis; assay type: functional, tissue-based; conditions: route po, time 5.5 months

Sequence of Death-associated protein kinase 3 (O43293 whole entry): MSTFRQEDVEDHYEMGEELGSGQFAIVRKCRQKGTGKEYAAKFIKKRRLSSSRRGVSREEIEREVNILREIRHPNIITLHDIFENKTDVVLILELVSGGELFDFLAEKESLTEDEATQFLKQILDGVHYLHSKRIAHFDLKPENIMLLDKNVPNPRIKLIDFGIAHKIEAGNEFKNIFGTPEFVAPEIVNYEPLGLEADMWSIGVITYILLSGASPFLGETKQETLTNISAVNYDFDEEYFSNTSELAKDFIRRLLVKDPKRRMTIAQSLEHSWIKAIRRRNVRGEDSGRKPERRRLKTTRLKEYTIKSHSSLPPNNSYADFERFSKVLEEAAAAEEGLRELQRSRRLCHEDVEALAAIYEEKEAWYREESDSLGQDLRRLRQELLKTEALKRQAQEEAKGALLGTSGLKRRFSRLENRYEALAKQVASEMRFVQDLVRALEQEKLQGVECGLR
Sequence of Tyrosine-protein kinase ZAP-70 (P43403 whole entry): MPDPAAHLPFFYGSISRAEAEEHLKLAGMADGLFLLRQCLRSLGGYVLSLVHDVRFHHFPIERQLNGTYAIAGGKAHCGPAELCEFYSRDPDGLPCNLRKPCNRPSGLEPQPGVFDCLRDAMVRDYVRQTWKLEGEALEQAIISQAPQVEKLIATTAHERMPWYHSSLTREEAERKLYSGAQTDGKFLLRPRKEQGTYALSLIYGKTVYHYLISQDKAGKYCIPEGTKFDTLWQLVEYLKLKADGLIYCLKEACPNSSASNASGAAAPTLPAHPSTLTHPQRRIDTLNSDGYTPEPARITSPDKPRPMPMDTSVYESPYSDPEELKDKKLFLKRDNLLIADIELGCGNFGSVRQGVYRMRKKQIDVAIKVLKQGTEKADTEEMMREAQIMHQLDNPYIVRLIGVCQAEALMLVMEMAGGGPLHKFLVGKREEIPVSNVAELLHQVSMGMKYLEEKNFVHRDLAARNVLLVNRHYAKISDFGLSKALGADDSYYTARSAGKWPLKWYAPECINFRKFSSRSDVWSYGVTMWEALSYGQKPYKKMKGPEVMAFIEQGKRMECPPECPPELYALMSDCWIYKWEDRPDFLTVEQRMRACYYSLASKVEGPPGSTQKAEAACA
Sequence of Casein kinase I isoform gamma-1 (Q9HCP0 whole entry, canonical isoform): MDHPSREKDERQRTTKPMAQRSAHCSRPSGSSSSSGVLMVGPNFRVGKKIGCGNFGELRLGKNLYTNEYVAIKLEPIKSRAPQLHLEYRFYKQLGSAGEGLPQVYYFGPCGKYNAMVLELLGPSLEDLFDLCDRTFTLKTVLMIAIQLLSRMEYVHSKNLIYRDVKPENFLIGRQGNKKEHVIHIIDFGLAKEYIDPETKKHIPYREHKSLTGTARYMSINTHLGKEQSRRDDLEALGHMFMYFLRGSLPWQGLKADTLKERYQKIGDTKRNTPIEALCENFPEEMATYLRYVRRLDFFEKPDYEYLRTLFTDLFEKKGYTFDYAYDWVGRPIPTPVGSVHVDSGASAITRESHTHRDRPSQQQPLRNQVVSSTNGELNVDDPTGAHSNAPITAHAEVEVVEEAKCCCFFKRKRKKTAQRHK

Compound | pKa [1] | IC50 [2] | IC50 [3] | IC50 [4] | IC50 [5] | Drug uptake (Brain) | logD [6] | Papp [7] | also measured
FC(F)(F)c1ccc(CNc2ccc(Cc3c[nH]c4ncc(Cl)cc34)cn2)cn1 [PEXIDARTINIB] | 5.2 | 9 nM | > 10000 nM | 110 nM | > 10000 nM | ~ 5% | 3.35 | 1.4 ×10⁻⁶ cm/s | concentration at 2555 h [8]: 600 nM; Activity (Mus musculus [9]): 31
COc1ncc(F)cc1CNc1ccc(Cc2c[nH]c3ncc(C)cc23)c(F)n1 [PLX-5622] | 4.14 | 17 nM | > 10000 nM | 2700 nM | > 10000 nM | ~ 20% | 3.92 | 12.2 ×10⁻⁶ cm/s | IC50 [10]: > 1000 nM; IC50 [11]: > 1000 nM; IC50 [12]: > 1000 nM; AUC(0-inf) [13]: 2630 ng·h/mL; Activity (Mus musculus [14]): 0 pg; Activity [15]: 270; Activity (Mus musculus [16]): 1.854 um; Activity (Mus musculus [17]): 99.34%; Flu intensity (Mus musculus [18]): 4.57 a.u.; Activity [19]: 0.887 RPKM; Activity (Mus musculus [20]): Active
